Data on 17 compounds can be found in ChEMBL document CHEMBL1152808, “Novel adenosine-derived inhibitors of 70 kDa heat shock protein, discovered through structure-based design” (J Med Chem, 2009).

Test [1] can be described thus: Displacement of fluorescein labeled N6-(6-amino)hexyl-ATP-5-FAM from HSP70 by fluorescence polarization assay. Summed up: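 Competitive FP binding: displacement of fluorescein-labelled ATP-based probe N6-(6-amino)hexyl-ATP-5-FAM (probe KD 0.4 µM) from HSP70 at 0.4 µM protein; IC50 from binding competition.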
On the technique in general: Polarisation of emitted light reports the rotation of a fluorescent probe.

For test [2], the system named is HCT-116. Description: Cytotoxicity against human HCT116 cells by SRB assay. Type of test: functional. Summed up: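 HCT116 human colon tumour cells; growth inhibition measured by sulforhodamine B (SRB) staining; GI50 reported.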
A short description of test [3]: Binding affinity to HSP90 by fluorescence polarization assay.
A short description of test [4]: Binding affinity to HSP70 by Biocore direct binding assay. Summed up: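 SPR direct binding: double His-tagged HSP70 construct immobilized on a Biacore sensor chip; KD determined from direct ligand binding.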
In test [5] the test system is HCT-116. In words: Inhibition of HSP70 in human HCT116 cells assessed as reduction of […] protein levels after 24 hrs by Western blot. The format is cell-based. Summed up:
(§1)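 HCT116 cells exposed to compound for 24 h at 0.05 or 0.1 µM or 2.5-40 µM. Raf-1, Her2 and HSP70 expression detected by Western blot. GAPDH served as loading control.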
(In general: A western blot detects proteins with antibodies after separation by electrophoresis.)

Test [6] deals with HCT-116. In words: Inhibition of HSP70 in human HCT116 cells assessed as reduction of Raf1 protein levels after 24 hrs by Western blot. Type of test: cell-based. Summed up:
as §1

The source made the active and inactive calls. The rule behind the calls is not given here. Some results are limits rather than exact numbers.

For `COC[C@H]1O[C@@H](n2c(NCc3ccc(Cl)c(Cl)c3)nc3c(N)ncnc32)[C@H](O)[C@@H]1O`, the IC50 in test [1] was 3.2 µM; in test [3], above 400 µM. In test [2], the GI50 is above 80 µM.

Turning to `Nc1ncnc2c1ncn2[C@@H]1O[C@H](COP(=O)(O)OP(=O)(O)O)[C@@H](O)[C@H]1O` [ADENOSINE DIPHOSPHATE], the values for the IC50 in test [1] and in test [3] were 0.5 µM and above 400 µM, respectively. For the same compound, the Kd in test [4] is 0.5 µM.

Consider `Nc1ncnc2c1nc(NCc1ccccc1)n2[C@@H]1O[C@H](CO)[C@@H](O)[C@H]1O`, for which the IC50 in test [1] is 10 µM; in test [3] it was above 400 µM. In test [2], this compound registered a GI50 above 80 µM.

For `N#Cc1ccc(COC[C@H]2O[C@@H](n3c(NCc4ccc5ncccc5c4)nc4c(N)ncnc43)[C@H](O)[C@@H]2O)cc1`, the results for the 50% inhibitory concentration (IC50) in test [1] and in test [3] were 0.9 µM and above 400 µM, respectively. The Kd in test [4] turned out to be 0.05 µM. In test [2], this compound registered a GI50 above 80 µM.

As to `Nc1ncnc2c1ncn2[C@@H]1O[C@H](CO)[C@@H](O)[C@H]1O` [ADENOSINE], the IC50 was 560 µM in test [1] and above 400 µM in test [3].

Regarding `Nc1ncnc2c1ncn2[C@@H]1O[C@H](COP(=O)(O)OP(=O)(O)OP(=O)(O)O)[C@@H](O)[C@H]1O` [ADENOSINE TRIPHOSPHATE], the IC50 in test [1] is 0.5 µM; in test [3], above 400 µM.

For the compound `Nc1ncnc2c1nc(NCc1ccc(Cl)c(Cl)c1)n2[C@@H]1O[C@H](COCc2cc(F)c(F)c(F)c2)[C@@H](O)[C@H]1O`, the half-inhibitory concentration (IC50) is 1.7 µM in test [1] and above 400 µM in test [3]. The compound also came in with a Kd in test [4] of 4.2 µM. The compound further yielded a GI50 in test [2] of 13 µM.

Regarding `Nc1ncnc2c1nc(NCc1ccc3ncccc3c1)n2[C@@H]1O[C@H](COCc2cc(F)c(F)c(F)c2)[C@@H](O)[C@H]1O`, the IC50 in test [1] was below 0.4 µM; in test [3], above 400 µM. The compound further returned a Kd in test [4] of 0.12 µM. The 50% growth inhibitory concentration (GI50) in test [2] is 18 µM.

For `N#Cc1ccc(COC[C@H]2O[C@@H](n3c(NCc4ccccc4)nc4c(N)ncnc43)[C@H](O)[C@@H]2O)cc1`, the IC50 in test [1] was 1.3 µM; in test [3], above 400 µM. Moreover, the affinity in test [4], expressed as Kd, was 0.2 µM. The same compound returned a GI50 in test [2] above 80 µM.

With `N#Cc1ccc(COC[C@H]2O[C@@H](n3c(NCc4ccc(Cl)c(Cl)c4)nc4c(N)ncnc43)[C@H](O)[C@@H]2O)cc1`, the 50% inhibitory concentration (IC50) in test [1] was 0.5 µM; in test [3] it was above 400 µM. For the same compound, binding in test [4] was put at a Kd of 0.3 µM. The same compound yielded a GI50 in test [2] of 5 µM. Besides, the outcome in test [5] and in test [6] was Active.

On to `Nc1ncnc2c1nc(N)n2[C@@H]1O[C@H](CO)[C@@H](O)[C@H]1O`, for which the IC50 in test [1] is 9.4 µM; in test [3], above 400 µM. Moreover, binding in test [4] was characterised by a dissociation constant (Kd) of 11 µM. In test [2], the concentration for 50% growth inhibition (GI50) came out at 0.05 µM. Moreover, the result in test [5] and in test [6] was inactive.

As to `Nc1ncnc2c1nc(NCc1ccc(Cl)c(Cl)c1)n2[C@@H]1O[C@H](CO)[C@@H](O)[C@H]1O`, the IC50 was 9.1 µM in test [1] and above 400 µM in test [3]. This compound also displayed a 50% growth inhibitory concentration (GI50) in test [2] of 26 µM.

`CNc1nc2c(N)ncnc2n1[C@@H]1O[C@H](CO)[C@@H](O)[C@H]1O`: the IC50 was 17 µM in test [1] and above 400 µM in test [3]. For the same compound, growth in test [2] was halved (GI50) at 13 µM.

For `Nc1ncnc2c1nc(NCc1ccc3ncccc3c1)n2[C@@H]1O[C@H](COCc2ccc(C(F)(F)F)cc2)[C@@H](O)[C@H]1O`, the IC50 in test [1] is 0.6 µM; in test [3] it was above 400 µM. Further, binding in test [4] was put at a Kd of 0.06 µM. In test [2], this compound registered a GI50 of 27 µM.

On to `Nc1ncnc2c1nc(NCc1ccc3ncccc3c1)n2[C@@H]1O[C@H](CO)[C@@H](O)[C@H]1O`, for which the IC50 in test [1] is 2.9 µM; in test [3] it was above 400 µM. The GI50 in test [2] was above 80 µM.

Turning to `Nc1ncnc2c1nc(NCc1ccc3c(c1)OCO3)n2[C@@H]1O[C@H](CO)[C@@H](O)[C@H]1O`, the IC50 is 4.9 µM in test [1] and above 400 µM in test [3]. The compound further registered a GI50 in test [2] above 80 µM.

Consider `Nc1ncnc2c1nc(NCc1ccc(Cl)c(Cl)c1)n2[C@@H]1O[C@H](COCc2ccccc2)[C@@H](O)[C@H]1O`, for which the values for the IC50 in test [1] and in test [3] were 2.4 µM and above 400 µM, respectively. This compound also displayed a GI50 in test [2] above 80 µM.

Usually IC50 stands for the concentration at which inhibition is half-maximal. For orientation: GI50 means the concentration that inhibits growth by half. A word on the Kd: it is the free concentration of one partner at which half of the binding sites on the other are occupied at equilibrium, for simple one-to-one binding. A higher Kd goes with lower affinity.
